According to ChEMBL document CHEMBL5058577, “EUbOPEN Chemogenomics Library 2 (Multiplex)” (2022):

System: U2OS
Test: Multiplex assay against U2OS
Type: toxicity, cell-based
Details: human
How it was run: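 Phenotypes for tubulin, mitochondrial mass and membrane permeability are expressed as per cents of healthy-nucleus cells. Cells were stained live at seeding with Hoechst33342, BioTracker Green Microtubule Cytoskeleton Dye, MitoTracker Red and Annexin V Alexa Fluor 680, then imaged after compound addition on a CQ1 microscope at 37°C and 5% CO2. Machine-learning gating in CellPathfinder separated Hoechst high-intensity objects from normal cells, divided normal cells by nuclear state (healthy, pyknosed, fragmented) and divided pyknosed cells into mitotic or apoptotic.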

[1] = 12 h, 1 µM, compound concentration 1 uM, replicate 1
[2] = 12 h, 1 µM, compound concentration 1 uM, replicate 2
[3] = 12 h, 10 µM, compound concentration 10 uM, replicate 1
[4] = 12 h, 10 µM, compound concentration 10 uM, replicate 2
[5] = 24 h, 1 µM, compound concentration 1 uM, replicate 1
[6] = 24 h, 1 µM, compound concentration 1 uM, replicate 2
[7] = 24 h, 10 µM, compound concentration 10 uM, replicate 1
[8] = 24 h, 10 µM, compound concentration 10 uM, replicate 2
[9] = 48 h, 1 µM, compound concentration 1 uM, replicate 1
[10] = 48 h, 1 µM, compound concentration 1 uM, replicate 2
[11] = 48 h, 10 µM, compound concentration 10 uM, replicate 1
[12] = 48 h, 10 µM, compound concentration 10 uM, replicate 2

Structure (SMILES): O=C(CCCc1ccccc1)Nc1nc2ccccc2c(=O)s1
- Population Apoptotic (%) [1]: 92%
- Population Fragmented Nuclei (%) [1]: 26%
- Population Healthy Nuclei (%) [1]: 64%
- Population Hoechst High Intensity Objects (%) [1]: 2%
- Population Membrane Permeable-Phenotype (%) [1]: 4%
- Population Mitochondria Different-Phenotype (%) [1]: 2%
- Population Mitotic Cells (%) [1]: 7%
- Population Normal (%) [1]: 97%
- Population Pyknosed Nuclei (%) [1]: 9%
- Population Tubulin-Different-Phenotype (%) [1]: 1%
- Total Cell Count [1]: 274
- Population Apoptotic (%) [2]: 55%
- Population Fragmented Nuclei (%) [2]: 17%
- Population Healthy Nuclei (%) [2]: 74%
- Population Hoechst High Intensity Objects (%) [2]: 0%
- Population Membrane Permeable-Phenotype (%) [2]: 7%
- Population Mitochondria Different-Phenotype (%) [2]: 3%
- Population Mitotic Cells (%) [2]: 44%
- Population Normal (%) [2]: 100%
- Population Pyknosed Nuclei (%) [2]: 7%
- Population Tubulin-Different-Phenotype (%) [2]: 2%
- Total Cell Count [2]: 113
- Population Apoptotic (%) [3]: 72%
- Population Fragmented Nuclei (%) [3]: 31%
- Population Healthy Nuclei (%) [3]: 58%
- Population Hoechst High Intensity Objects (%) [3]: 2%
- Population Membrane Permeable-Phenotype (%) [3]: 2%
- Population Mitochondria Different-Phenotype (%) [3]: 0%
- Population Mitotic Cells (%) [3]: 28%
- Population Normal (%) [3]: 97%
- Population Pyknosed Nuclei (%) [3]: 9%
- Population Tubulin-Different-Phenotype (%) [3]: 1%
- Total Cell Count [3]: 270
- Population Apoptotic (%) [4]: 100%
- Population Fragmented Nuclei (%) [4]: 20%
- Population Healthy Nuclei (%) [4]: 67%
- Population Hoechst High Intensity Objects (%) [4]: 4%
- Population Membrane Permeable-Phenotype (%) [4]: 7%
- Population Mitochondria Different-Phenotype (%) [4]: 6%
- Population Mitotic Cells (%) [4]: 0%
- Population Normal (%) [4]: 95%
- Population Pyknosed Nuclei (%) [4]: 11%
- Population Tubulin-Different-Phenotype (%) [4]: 6%
- Total Cell Count [4]: 101
- Population Apoptotic (%) [5]: 79%
- Population Fragmented Nuclei (%) [5]: 22%
- Population Healthy Nuclei (%) [5]: 68%
- Population Hoechst High Intensity Objects (%) [5]: 1%
- Population Membrane Permeable-Phenotype (%) [5]: 4%
- Population Mitochondria Different-Phenotype (%) [5]: 2%
- Population Mitotic Cells (%) [5]: 20%
- Population Normal (%) [5]: 98%
- Population Pyknosed Nuclei (%) [5]: 9%
- Population Tubulin-Different-Phenotype (%) [5]: 2%
- Total Cell Count [5]: 325
- Population Apoptotic (%) [6]: 84%
- Population Fragmented Nuclei (%) [6]: 17%
- Population Healthy Nuclei (%) [6]: 73%
- Population Hoechst High Intensity Objects (%) [6]: 0%
- Population Membrane Permeable-Phenotype (%) [6]: 8%
- Population Mitotic Cells (%) [6]: 15%
- Population Normal (%) [6]: 100%
- Population Tubulin-Different-Phenotype (%) [6]: 3%
- Total Cell Count [6]: 141
- Population Apoptotic (%) [7]: 86%
- Population Fragmented Nuclei (%) [7]: 25%
- Population Healthy Nuclei (%) [7]: 65%
- Population Hoechst High Intensity Objects (%) [7]: 2%
- Population Membrane Permeable-Phenotype (%) [7]: 5%
- Population Mitochondria Different-Phenotype (%) [7]: 1%
- Population Mitotic Cells (%) [7]: 13%
- Population Normal (%) [7]: 97%
- Population Pyknosed Nuclei (%) [7]: 9%
- Population Tubulin-Different-Phenotype (%) [7]: 4%
- Total Cell Count [7]: 319
- Population Apoptotic (%) [8]: 100%
- Population Fragmented Nuclei (%) [8]: 19%
- Population Healthy Nuclei (%) [8]: 71%
- Population Hoechst High Intensity Objects (%) [8]: 1%
- Population Membrane Permeable-Phenotype (%) [8]: 8%
- Population Mitochondria Different-Phenotype (%) [8]: 2%
- Population Mitotic Cells (%) [8]: 0%
- Population Normal (%) [8]: 98%
- Population Tubulin-Different-Phenotype (%) [8]: 3%
- Total Cell Count [8]: 124
- Population Apoptotic (%) [9]: 91%
- Population Fragmented Nuclei (%) [9]: 13%
- Population Healthy Nuclei (%) [9]: 76%
- Population Hoechst High Intensity Objects (%) [9]: 7%
- Population Membrane Permeable-Phenotype (%) [9]: 3%
- Population Mitochondria Different-Phenotype (%) [9]: 2%
- Population Mitotic Cells (%) [9]: 8%
- Population Normal (%) [9]: 92%
- Population Pyknosed Nuclei (%) [9]: 9%
- Population Tubulin-Different-Phenotype (%) [9]: 1%
- Total Cell Count [9]: 394
- Population Apoptotic (%) [10]: 87%
- Population Fragmented Nuclei (%) [10]: 19%
- Population Healthy Nuclei (%) [10]: 71%
- Population Hoechst High Intensity Objects (%) [10]: 5%
- Population Mitochondria Different-Phenotype (%) [10]: 3%
- Population Mitotic Cells (%) [10]: 12%
- Population Normal (%) [10]: 94%
- Population Pyknosed Nuclei (%) [10]: 8%
- Population Tubulin-Different-Phenotype (%) [10]: 6%
- Total Cell Count [10]: 192
- Population Apoptotic (%) [11]: 91%
- Population Fragmented Nuclei (%) [11]: 20%
- Population Healthy Nuclei (%) [11]: 70%
- Population Hoechst High Intensity Objects (%) [11]: 2%
- Population Membrane Permeable-Phenotype (%) [11]: 5%
- Population Mitochondria Different-Phenotype (%) [11]: 0%
- Population Mitotic Cells (%) [11]: 8%
- Population Normal (%) [11]: 97%
- Population Pyknosed Nuclei (%) [11]: 8%
- Population Tubulin-Different-Phenotype (%) [11]: 3%
- Total Cell Count [11]: 427
- Population Apoptotic (%) [12]: 95%
- Population Fragmented Nuclei (%) [12]: 15%
- Population Healthy Nuclei (%) [12]: 72%
- Population Hoechst High Intensity Objects (%) [12]: 0%
- Population Membrane Permeable-Phenotype (%) [12]: 9%
- Population Mitochondria Different-Phenotype (%) [12]: 3%
- Population Mitotic Cells (%) [12]: 4%
- Population Normal (%) [12]: 99%
- Population Pyknosed Nuclei (%) [12]: 12%
- Population Tubulin-Different-Phenotype (%) [12]: 5%
- Total Cell Count [12]: 175
